This passage reports Ki and IC50 results from ChEMBL document CHEMBL4261564, “Studies on enantioselectivity of chiral 4-acetylamino-6-alkyloxy-2-alkylthiopyrimidines acting as antagonists of the human A3 adenosine receptor” (Medchemcomm, 2018).

As usually defined, the pKi is −log10 of the Ki, conventionally taken in molar units. By pIC50 is commonly meant the IC50 on a negative log10 scale, so that one unit is a factor of ten.

Molecules are shown by their SMILES. pIC50, pKi: −log10 of the molar value. Some results are limits rather than exact numbers.

The target of assay [1] is T1, Adenosine receptor A3 (Homo sapiens, UniProt P0DMS8).
T1 sequence (P0DMS8 whole entry): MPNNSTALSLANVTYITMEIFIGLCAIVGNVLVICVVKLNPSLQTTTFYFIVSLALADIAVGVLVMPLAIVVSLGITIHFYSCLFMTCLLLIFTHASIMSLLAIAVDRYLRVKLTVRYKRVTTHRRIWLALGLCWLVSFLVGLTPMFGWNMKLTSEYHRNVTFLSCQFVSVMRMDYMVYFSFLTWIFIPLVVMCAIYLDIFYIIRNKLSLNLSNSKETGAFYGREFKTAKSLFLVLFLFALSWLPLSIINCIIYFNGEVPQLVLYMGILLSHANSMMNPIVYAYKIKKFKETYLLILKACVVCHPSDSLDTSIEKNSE
The assay can be described thus: Displacement of [3H]NECA from recombinant human adenosine A3 receptor expressed in CHO cell membranes measured after 180 mins.

Assay [2] has as its target T1, Adenosine receptor A3. The assay can be described thus: Antagonist activity at recombinant human adenosine A3 receptor expressed in CHO cells assessed as reduction in Cl-IB-MECA-induced inhibition of forskolin-stimulated [3H]cAMP accumulation preincubated for 10 mins followed by Cl-IB-MECA addition measured after 30 mins by liquid scintillation counting method. It is filed as functional, cell-based. A digest of the protocol: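 A3 AR CHO cells are plated at about 30,000 per well and used 24 h later. They are preincubated 15 min at 37 °C in DMEM containing ADA 1 U/mL and Ro20-1724 20 µM. Compound is added 10 min before Cl-IB-MECA, with 1 µM forskolin present. The reaction is stopped with 0.4 N HCl and neutralised with KOH. cAMP is measured by competitive binding of [3H]cAMP (2 nM) to bovine adrenal binding protein for 150 min at 0 °C, then filtered and counted by scintillation.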

Another assay concerns the target T2, Adenosine receptor A2b (Homo sapiens, UniProt P29275).
T2 sequence (P29275 whole entry): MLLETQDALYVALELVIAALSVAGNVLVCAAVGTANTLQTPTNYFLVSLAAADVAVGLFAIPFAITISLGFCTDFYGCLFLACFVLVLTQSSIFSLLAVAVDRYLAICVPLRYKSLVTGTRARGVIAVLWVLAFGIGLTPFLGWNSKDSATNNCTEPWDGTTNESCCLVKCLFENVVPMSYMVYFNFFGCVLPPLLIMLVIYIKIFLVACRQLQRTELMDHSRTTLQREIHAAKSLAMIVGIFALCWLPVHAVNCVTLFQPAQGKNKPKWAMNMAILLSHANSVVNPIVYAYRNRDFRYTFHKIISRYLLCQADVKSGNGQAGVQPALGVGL
The assay can be described thus: Displacement of [3H]NECA from recombinant human adenosine A2B receptor expressed in CHO cell membranes measured after 180 mins. (Displacement assays read how much labelled ligand stays bound in the presence of the test substance.)

For the next assay, the target named is T3, Adenosine receptor A1 (Homo sapiens, UniProt P30542).
T3 sequence (P30542 whole entry): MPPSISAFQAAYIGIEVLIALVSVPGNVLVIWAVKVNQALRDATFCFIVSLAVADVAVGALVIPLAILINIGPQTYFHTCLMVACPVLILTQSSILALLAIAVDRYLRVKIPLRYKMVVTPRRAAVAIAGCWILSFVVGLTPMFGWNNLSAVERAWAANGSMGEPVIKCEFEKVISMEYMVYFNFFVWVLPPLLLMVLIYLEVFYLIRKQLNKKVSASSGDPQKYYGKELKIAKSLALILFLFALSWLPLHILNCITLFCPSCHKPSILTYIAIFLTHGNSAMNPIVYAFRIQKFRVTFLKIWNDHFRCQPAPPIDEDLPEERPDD
The assay can be described thus: Displacement of [3H]DPCPX from human adenosine A1 receptor expressed in CHO cell membranes after 180 mins. A digest of the protocol: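 Membranes (30 µg protein) are incubated with 3 nM [3H]DPCPX at 25 °C in Tris-HCl 50 mM, MgCl2 2 mM, ADA 2 U/mL, pH 7.4. Six test concentrations are used, and nonspecific binding is set with 50 µM R-PIA. The Kd of 3 nM is used for Ki. Values are the mean of at least three experiments, each in duplicate.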

Another assay concerns the target Adenosine receptor A2a (Homo sapiens, UniProt P29274). The assay can be described thus: Displacement of [3H]NECA from recombinant human adenosine A2A receptor expressed in CHO cell membranes measured after 90 mins.

Sequence of Adenosine receptor A2a (P29274 whole entry): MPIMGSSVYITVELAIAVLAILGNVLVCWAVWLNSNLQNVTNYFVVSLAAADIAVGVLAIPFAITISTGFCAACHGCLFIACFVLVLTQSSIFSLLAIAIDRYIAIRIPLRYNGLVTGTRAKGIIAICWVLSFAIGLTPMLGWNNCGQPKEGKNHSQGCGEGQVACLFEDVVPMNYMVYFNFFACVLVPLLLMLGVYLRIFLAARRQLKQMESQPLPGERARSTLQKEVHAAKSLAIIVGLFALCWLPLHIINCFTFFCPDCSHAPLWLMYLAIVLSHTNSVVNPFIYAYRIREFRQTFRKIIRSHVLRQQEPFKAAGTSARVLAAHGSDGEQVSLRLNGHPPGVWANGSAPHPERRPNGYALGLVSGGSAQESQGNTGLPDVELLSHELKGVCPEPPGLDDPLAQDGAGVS

In the case of `CCCOc1cc(NC(C)=O)nc(S[C@H](C)c2ccccc2)n1`, the negative-log Ki (pKi) on Adenosine receptor A3 [1] is 6.13.
Consider `CCCSc1nc(NC(C)=O)cc(O[C@@H](C)c2ccccc2)n1`, for which the negative logarithm of the IC50 (pIC50) on Adenosine receptor A3 [2] is 8.10. Moreover, the pKi at Adenosine receptor A3 [1] was 9.30.
In the case of `CC[C@@H](C)Oc1cc(NC(C)=O)nc(SCc2ccccc2)n1`, the negative-log Ki (pKi) at Adenosine receptor A3 [1] is 5.86.
In the case of `CC[C@H](C)Oc1cc(NC(C)=O)nc(SCc2ccccc2)n1`, the pIC50 on Adenosine receptor A3 [2] is 6.82. In addition, the pKi on Adenosine receptor A3 [1] was 6.74.
For `CCCSc1nc(NC(C)=O)cc(O[C@H](C)c2ccccc2)n1`, the pKi on Adenosine receptor A3 [1] was 8.77.
As for `CCCOc1cc(NC(C)=O)nc(S[C@@H](C)c2ccccc2)n1`, on Adenosine receptor A3 [2], the negative logarithm of the IC50 (pIC50) was 6.37. Further, on Adenosine receptor A3 [1], the pKi was 6.36.
`CCCSc1nc(NC(C)=O)cc(OC(C)c2ccccc2)n1` (racemic): the pKi was less than 6.00 at Adenosine receptor A2b, less than 6.00 on Adenosine receptor A1, less than 6.00 at Adenosine receptor A2a and 9.22 on Adenosine receptor A3 [1].
Consider `CCC(C)Oc1cc(NC(C)=O)nc(SCc2ccccc2)n1` (racemic), for which the pKi was less than 6.00 at Adenosine receptor A2b, less than 6.00 at Adenosine receptor A1, less than 6.00 at Adenosine receptor A2a and 6.71 at Adenosine receptor A3 [1].
Consider `CCCOc1cc(NC(C)=O)nc(SC(C)c2ccccc2)n1` (racemic), for which the pKi is less than 6.00 on Adenosine receptor A2b, less than 6.00 on Adenosine receptor A1, less than 6.00 at Adenosine receptor A2a and 6.24 on Adenosine receptor A3 [1].
